Source: PubChem (several laboratories)
CXCR6 inh: blocks human CXCR6 beta-arrestin recruitment; O00574; CHO-K1 PathHunter CXCR6 beta-arrestin, luminescence; inhibition, % at 20 µM; 360,000 compounds, 0.36% hits; in the data active = inhibition above about 34%, passing the limit was not always enough;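 also: antagonist mode with CXCL16 agonist at 10 nM final; 0% = 10 nM CXCL16 with DMSO and 100% = unstimulated wells without agonist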
Target sequence (O00574 whole entry, looked up): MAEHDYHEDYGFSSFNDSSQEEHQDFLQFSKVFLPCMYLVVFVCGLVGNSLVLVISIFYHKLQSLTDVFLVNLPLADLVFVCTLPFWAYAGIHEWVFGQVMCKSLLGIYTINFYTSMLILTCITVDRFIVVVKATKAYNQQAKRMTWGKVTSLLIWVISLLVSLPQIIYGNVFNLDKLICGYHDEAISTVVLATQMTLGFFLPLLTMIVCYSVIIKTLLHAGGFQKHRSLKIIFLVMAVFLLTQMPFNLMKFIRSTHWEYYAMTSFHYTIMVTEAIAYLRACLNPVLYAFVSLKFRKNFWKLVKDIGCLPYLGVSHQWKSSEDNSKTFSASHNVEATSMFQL
m5-HT2A agonist: mouse HTR2A agonism via beta-arrestin recruitment; 360,000 compounds, 0.66% hits; CHO-K1 mHTR2A beta-arrestin complementation, luminescence; percent of 30 µM serotonin response; AID 624169; activation, % at 7.6 µM;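 active = activation above a run cutoff, the mean activation of all tested compounds plus 3 SD, cut at about 14% in these data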;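 also: 0% = plate median of compound wells and 100% = 30 µM serotonin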
CCR6 antag: blocks CCL20-driven beta-arrestin recruitment at human CCR6 | P51684 | CHO-K1 CCR6 PathHunter beta-arrestin, luminescence, CCL20-stimulated | inhibition, % at 20 µM | 340,000 compounds, 0.49% hits | AID 493098;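 active = compounds whose inhibition of the agonist-driven luminescence signal at 20 µM reaches about 50%, limit read from the data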;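 also: cells stimulated with CCL20 at 14 nM final; plate controls were DMSO with CCL20 for no effect and DMSO without agonist for full effect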
EBI2 antag: EBI2 (human) antagonism. P32249. EBI2 beta-arrestin recruitment, luminescence, 7a,25-OHC stimulated. inhibition, % at 5 µM. 360,000 compounds, 0.81% hits. AID 651636; in the data active = inhibition above about 38%;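 also: enzyme fragment complementation signal reports receptor beta-arrestin coupling in cells; 0% = agonist plus DMSO wells and 100% = wells without agonist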
Target sequence (P32249 whole entry, looked up, the tested form may be a part): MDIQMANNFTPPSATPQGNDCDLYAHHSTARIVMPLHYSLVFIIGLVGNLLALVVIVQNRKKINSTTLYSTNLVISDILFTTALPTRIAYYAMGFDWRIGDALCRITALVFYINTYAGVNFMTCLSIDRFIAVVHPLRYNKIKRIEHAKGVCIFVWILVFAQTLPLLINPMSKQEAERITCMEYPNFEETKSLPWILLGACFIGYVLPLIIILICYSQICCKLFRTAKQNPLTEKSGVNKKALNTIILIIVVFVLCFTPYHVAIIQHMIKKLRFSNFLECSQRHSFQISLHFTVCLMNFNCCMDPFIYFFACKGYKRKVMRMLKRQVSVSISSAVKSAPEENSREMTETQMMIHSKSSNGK
APJ antag: APJ receptor antagonism; inhibition, % at 20 µM; 330,000 compounds, 0.32% hits; P35414; AID 2521; CHO-K1 APJ beta-arrestin complementation, luminescence;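 active = inhibition above about 40% at 20 µM, limit read from the data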;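 also: cells challenged with 10 nM apelin-13 agonist together with compound; plate controls were apelin-13 plus DMSO wells for no effect and DMSO wells lacking apelin-13 for full effect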
APJ agonist: APJ receptor agonism. P35414. CHO-K1 APJ PathHunter beta-arrestin, luminescence; 0% DMSO wells, 100% apelin. activation, % at 20 µM. 330,000 compounds, 0.11% hits;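 active = activation more than six SD over the plate average, tested at 20 µM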;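 also: 0% = DMSO alone and 100% = apelin-13 at 10 nM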
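Assay system: CHO-K1 APJ beta-arrestin complementation cell line / Compound: single test compound dose, 20 µM final, 1% DMSO / Times: overnight seeding, 90 min compound at 25 °C, 1 h detection / Technique: beta-gal luminescence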
EBI2 conf: confirmation of human EBI2 receptor antagonists; shares compounds with EBI2 antag; EBI2 beta-arrestin luminescence, 7a,25-OHC antagonism; inhibition, % at 5 µM; 2,400 compounds, 29% hits;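 active = inhibition of at least 50%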
EBI2 agonist: counter-screen for EBI2 antagonists: EBI2 agonist activity; shares compounds with EBI2 antag; EBI2-expressing cells, agonist mode, luminescence, 60 min; 0% vehicle, 100% 7α,25-dihydroxycholesterol control; activation, % at 5 µM; 2,400 tested, under 10 active; AID 652000;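 active = activation of at least 50%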
bGal counter: inhibits E. coli beta-galactosidase, counter-screen for EBI2 antagonists; shares compounds with EBI2 antag; purified beta-galactosidase, luminescent Galacton Star, 15 min; inhibition, % at 5 µM; 2,400 compounds, 1% hits;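 active = replicate-average signal at least 3 plate SD below neutral wells, shown as high inhibition, flagging enzyme-inhibiting false positives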;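 also: 0% = DMSO wells with enzyme and 100% = wells lacking enzyme; higher means stronger loss of beta-gal luminescence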
* marks the source's active call; other numbers are inactive results; · = not tested or not shown. The list is not random: actives were taken first. Their share in the collection is about 2.1%.

SMILES | CXCR6 inh | m5-HT2A agonist | CCR6 antag | EBI2 antag | APJ antag | APJ agonist | EBI2 conf | EBI2 agonist | bGal counter
O=C(Nc1cccc(-c2csc(Nc3cccc(C(F)(F)F)c3)n2)c1)c1ccccc1 | -12 | 0 | -1 | 46* | -1 | 0 | 23 | -1 | -15
O=C1CC2(CCN(C(=O)COc3ccc(Cl)cc3)CC2)Oc2ccccc21 | 1 | -6 | 9 | 87* | -6 | 0 | 64* | -1 | -12
O=[N+]([O-])c1cc(-c2cnc3ccccc3n2)ccc1Oc1ccc(Br)cc1 | 4 | 0 | 13 | 46* | -11 | 2 | 42 | 0 | 3
CC1(c2nnnn2-c2ccc3c(c2)OCCO3)CCC(=O)N1Cc1ccc(F)cc1 (configuration not stated) | 3 | 6 | · | -10 | · | · | · | · | ·
CCOC(=O)C1CCCN(C2=NC(=O)/C(=C/c3ccc(OC)cc3)S2)C1 (configuration not stated) | 4 | 3 | 8 | 61* | -2 | -3 | 38 | 1 | -2
NS(=O)(=O)c1cccc(Nc2nc3ccccc3nc2NS(=O)(=O)c2ccc(Cl)cc2)c1 | 2 | 7 | -4 | 63* | -3 | -5 | 53* | -1 | 6
Cc1cc(C)c2c(=O)n3c(nc2c1)C(Cc1ccccc1)NC(=O)c1cc2ccccc2cc1-3 (configuration not stated) | 0 | 1 | · | 76* | · | · | 38 | -2 | -11
O=C(NC1CCCC1)C(c1ccccn1)N(C(=O)c1csnn1)c1ccccc1Br (configuration not stated) | 1 | 8 | -4 | 1 | 14 | 8 | · | · | ·
CCN(CC)C(=O)c1cccc(NC(=O)C2CCN(C(=O)c3cccs3)CC2)c1 | 10 | -2 | 7 | -4 | 14 | 1 | · | · | ·
CC(=O)Nc1ccc(NCCc2cccs2)cc1 | -8 | 2 | · | 4 | · | · | · | · | ·
Cc1cc(C)n2nc(/C(C#N)=C/c3ccccn3)c(C#N)c2n1 | 12 | 6 | 13 | 39 | 16 | -1 | · | · | ·
CC1CCN(C(=O)CCc2nnc3ccc(N4CCC5(CC4)OCCO5)nn23)CC1 | 6 | 0 | 2 | 4 | 4 | -2 | · | · | ·
Cc1cc(C(=O)Nc2cc(C(F)(F)F)ccc2N2CCOCC2)no1 | 8 | -3 | 20 | -2 | 22 | 6 | · | · | ·
CC(C)c1ccc(C2CC(=O)c3cnc(N4CCc5ccccc5C4)nc3C2)cc1 (configuration not stated) | 6 | 3 | 1 | -7 | 15 | 1 | · | · | ·
COc1ccc(S(=O)(=O)N2CCCCCC2)cc1C(=O)Nc1ccccn1 | 4 | -11 | 7 | -3 | -5 | 0 | · | · | ·
O=C(Nc1nc2ccccc2s1)c1cnccn1 | 0 | -3 | 7 | -5 | 20 | -7 | · | · | ·
CC1=NN(C(N)=S)C(=O)C1N=Nc1ccc(O)cc1 (configuration not stated) | 6 | 8 | 27 | -3 | 13 | -5 | · | · | ·
CCOc1ccc(-c2c(C(=O)N/N=C/c3ccc(O)cc3)nnn2-c2nonc2N)cc1 | 1 | -5 | -2 | 2 | 5 | -4 | · | · | ·
COc1ccc(Br)cc1S(=O)(=O)N(CC(=O)N1CCOCC1)c1ccccc1 | 1 | 2 | 5 | -15 | -3 | 1 | · | · | ·
CCn1c(SCc2ccc(Cl)cc2Cl)nc2nc3c(cc2c1=O)CCCC3 | 9 | -2 | 18 | 63* | -4 | -2 | 39 | 0 | 13
O=C1CC2(CCN(C(=O)c3ccc(Br)cc3)CC2)Oc2ccccc21 | -6 | -1 | 9 | 54* | 3 | -2 | 37 | 0 | 3
CC[C@H]1c2[nH]c3ccccc3c2C[C@@H]2C(=O)N(c3ccc(F)cc3)C(=O)N21 | -10 | 0 | 9 | 49* | -77 | -2 | 10 | 0 | -10
Cc1ccc(CNC(=O)c2ccc(COc3ccccc3)cc2)cc1 | 1 | -7 | 15 | 52* | 6 | 1 | 56* | -1 | -19
Cc1ccc2nc3n(c(=O)c2c1)-c1cc2ccccc2cc1C(=O)NC3Cc1ccccc1 (configuration not stated) | 8 | 0 | · | 54* | · | · | 34 | 0 | -14
Cc1ccc(/C=N/NC(=O)CN2CCN(S(=O)(=O)c3ccc(Br)cc3)CC2)s1 | -2 | 2 | 3 | 69* | -6 | -3 | 52* | 0 | 5
SMILES | CXCR6 inh | m5-HT2A agonist | CCR6 antag | EBI2 antag | APJ antag | APJ agonist | EBI2 conf | EBI2 agonist | bGal counter
CC(=O)Nc1cc(C(=O)OCC(=O)c2ccc(C)cc2)ccc1C | 26 | 1 | -19 | 1 | -6 | -2 | · | · | ·
CCOc1ccc(-c2nc(N)ncc2-c2ccc(OC)cc2)c(O)c1 | -1 | -1 | 10 | 69* | -11 | 1 | 35 | 0 | -11
COc1ccc(N2CCN(c3nc(-c4cccs4)nc4ccccc34)CC2)cc1 | -5 | -2 | 12 | 63* | 5 | -2 | 42 | 1 | 9
COc1ccccc1C1CCN(C(=O)c2cnn(-c3ccccc3)c2C)CC1 | 4 | 2 | 6 | 54* | -1 | -2 | 20 | 2 | 7
CCOc1ccc(N2CC(C(=O)Nc3ccc(S(=O)(=O)N4CCCC4)cc3)CC2=O)cc1 (configuration not stated) | 5 | -6 | 1 | 53* | 1 | 2 | 44 | 1 | 2
COc1cccc(/C=C2\C(=O)N(c3cccc(C)c3)C(=O)c3ccccc32)c1 | -10 | 4 | 14 | 17 | 9 | 0 | · | · | ·
C=CCn1c(SCC(=O)NNC(=O)Nc2ccc(C)cc2)nnc1-c1ccccc1 | -2 | 0 | -11 | 48* | 13 | 2 | 8 | -1 | -10
Cc1ccc(S(=O)(=O)N2[C@@H](c3cccc(Cl)c3)C(C(=O)O)=CC[C@H]2c2cccs2)cc1 | -6 | 7 | 15 | 2 | 10 | -1 | · | · | ·
Cc1ccc(S(=O)(=O)N2CCN(C(=O)CNC(=O)c3sc4ccccc4c3Cl)CC2)cc1 | -7 | 12 | 5 | 9 | -47 | 7 | · | · | ·
CC(C)C[C@@H](CN)NC(=O)c1nc[nH]c1C(=O)N[C@@H](C)C(=O)CNC[C@H](C)NC(=O)c1nc[nH]c1C(=O)N[C@@H](CC(C)C)C(=O)O | -2 | 1 | 6 | -9 | · | · | · | · | ·
Cc1cc(=O)n2nc(N3CCC(C(=O)NCc4ccco4)CC3)sc2n1 | -2 | 5 | 5 | 3 | 9 | 0 | · | · | ·
N#Cc1cc(-c2ccc(Cl)cc2)cn(Cc2c(Cl)cccc2Cl)c1=O | -4 | 1 | 6 | 45* | 14 | -3 | 19 | 1 | 9
